According to ChEMBL document CHEMBL1121642, “Synthesis and antiherpetic activity of some 4-[(aryloxy)alkyl]pyrazoles” (1981):
Converted amounts (≈) assume the structure as drawn. The source made the active and inactive calls. No cut-off for these calls is given here.

Assays:
[1] = system: Human alphaherpesvirus 2; experiment: Tested in vitro for minimum inhibitory activity against Herpes simplex virus type -2 (HSV-2); Inactive; assay type: functional, organism-based
[2] = system: Human alphaherpesvirus 2; experiment: Tested in vitro for minimum inhibitory activity against Herpes simplex virus type -2 (HSV-2); assay type: functional
[3] = organism: Mus musculus; experiment: Effect on the survival rate of mice infected intravaginally with Herpes simplex virus type -2 (HSV-2) at 10% dosage twice in a day; assay type: functional
Outline: (§1)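 Mice infected intravaginally with a tampon (dental pellet) saturated with HSV suspension. Aqueous drug solution given intravaginally b.i.d. on cotton tampons, starting 4 h postinfection. Each tampon stayed in 24 h, was re-moistened with 0.02 mL drug 6 h after insertion, and was replaced daily. Deaths were recorded daily to 14 days. Read-out: % survival and average survival time, with survivors scored >14 days.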

[4] = organism: Mus musculus; experiment: Effect on the survival rate of mice infected intravaginally with Herpes simplex virus type -2 (HSV-2) at 5% dosage twice in a day; assay type: functional; outline: as §1
[5] = system: Mus musculus; experiment: Effect on the survival rate of mouse infected with herpes genitalis (HSV-2) administered intravaginally at 2% dosage twice in a day; assay type: functional
Outline: (§2)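 HSV-2 mouse genital model, infected intravaginally. Drug prepared in water + 1% gum tragacanth and given intravaginally b.i.d. via saturated cotton tampons, starting 4 h postinfection. Tampons were re-dosed with 0.02 mL 6 h after insertion and replaced daily. Test ended at day 14, with survivors assigned survival time >14 days. Read-out: % survival and average survival time.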

[6] = system: Mus musculus; experiment: Effect on the survival rate of mouse infected with herpes genitalis (HSV-2) administered intravaginally at 5% dosage twice in a day; assay type: functional; outline: as §2
[7] = system: Mus musculus; experiment: Effect on the survival rate of mice infected with HSV-1 administered intravaginally at 1.25% dosage twice in a day; assay type: functional; outline: as §1
[8] = system: Mus musculus; experiment: Effect on the survival rate of mice infected with HSV-1 administered intravaginally at 2.5% dosage twice in a day; assay type: functional; outline: as §1
[9] = organism: Mus musculus; experiment: Number of mice recovered from virus infected with Herpes simplex virus type-2 at 1.25% dosage twice in 2 nd day out of 10 mice sampled; assay type: functional
Outline: (§3)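 Mice were infected intravaginally with HSV-2 Curtis strain. Starting 4 h postinfection, they were treated intravaginally with cotton tampons saturated with 10, 5, 2.5 or 1.25% drug solution, replaced daily, plus 0.02 mL added 6 h later. Vaginal washings with 1.5 mL M-199 were taken each morning on days 1–7, frozen at −70 °C and assayed in BSC-1 cells. Read-out: mice with recoverable virus/mice sampled.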

[10] = organism: Mus musculus; experiment: Number of mice recovered from virus infected with Herpes simplex virus type-2 at 1.25% dosage twice in 3 rd day out of 10 mice sampled; assay type: functional; outline: as §3
[11] = organism: Mus musculus; experiment: Number of mice recovered from virus infected with Herpes simplex virus type-2 at 1.25% dosage twice in 4 th day out of 10 mice sampled; assay type: functional; outline: as §3
[12] = organism: Mus musculus; experiment: Number of mice recovered from virus infected with Herpes simplex virus type-2 at 10% dosage twice in 3 rd day out of 10 mice sampled; assay type: functional; outline: as §3
[13] = organism: Mus musculus; experiment: Number of mice recovered from virus infected with Herpes simplex virus type-2 at 10% dosage twice in 4 th day out of 10 mice sampled; assay type: functional; outline: as §3
[14] = organism: Mus musculus; experiment: Number of mice recovered from virus infected with Herpes simplex virus type-2 at 1.25% dosage twice in 7 th day out of 10 mice sampled; assay type: functional; outline: as §3
[15] = organism: Mus musculus; experiment: Number of mice recovered from virus infected with Herpes simplex virus type-2 at 10% dosage twice in 1st day out of 10 mice sampled; assay type: functional; outline: as §3
[16] = organism: Mus musculus; experiment: Number of mice recovered from virus infected with Herpes simplex virus type-2 at 10% dosage twice in 2 nd day out of 10 mice sampled; assay type: functional; outline: as §3
[17] = organism: Mus musculus; experiment: Number of mice recovered from virus infected with Herpes simplex virus type-2 at 10% dosage twice in 6 th day out of 10 mice sampled; assay type: functional; outline: as §3
[18] = organism: Mus musculus; experiment: Number of mice recovered from virus infected with Herpes simplex virus type-2 at 10% dosage twice in 7 th day out of 10 mice sampled; assay type: functional; outline: as §3
[19] = organism: Mus musculus; experiment: Number of mice recovered from virus infected with Herpes simplex virus type-2 at 2.5% dosage twice in 1st day out of 10 mice sampled; assay type: functional; outline: as §3
[20] = organism: Mus musculus; experiment: Number of mice recovered from virus infected with Herpes simplex virus type-2 at 2.5% dosage twice in 2 nd day out of 10 mice sampled; assay type: functional; outline: as §3
[21] = organism: Mus musculus; experiment: Number of mice recovered from virus infected with Herpes simplex virus type-2 at 2.5% dosage twice in 3 rd day out of 10 mice sampled; assay type: functional; outline: as §3
[22] = organism: Mus musculus; experiment: Number of mice recovered from virus infected with Herpes simplex virus type-2 at 2.5% dosage twice in 4 th day out of 10 mice sampled; assay type: functional; outline: as §3
[23] = organism: Mus musculus; experiment: Number of mice recovered from virus infected with Herpes simplex virus type-2 at 2.5% dosage twice in 6 th day out of 10 mice sampled; assay type: functional; outline: as §3
[24] = organism: Mus musculus; experiment: Number of mice recovered from virus infected with Herpes simplex virus type-2 at 2.5% dosage twice in 7 th day out of 8 mice sampled; assay type: functional; outline: as §3
[25] = organism: Mus musculus; experiment: Number of mice recovered from virus infected with Herpes simplex virus type-2 at 5% dosage twice in 1 st day out of 10 mice sampled; assay type: functional; outline: as §3
[26] = organism: Mus musculus; experiment: Number of mice recovered from virus infected with Herpes simplex virus type-2 at 5% dosage twice in 2 nd day out of 10 mice sampled; assay type: functional; outline: as §3
[27] = organism: Mus musculus; experiment: Number of mice recovered from virus infected with Herpes simplex virus type-2 at 5% dosage twice in 3 rd day out of 10 mice sampled; assay type: functional; outline: as §3
[28] = organism: Mus musculus; experiment: Number of mice recovered from virus infected with Herpes simplex virus type-2 at 5% dosage twice in 4 th day out of 10 mice sampled; assay type: functional; outline: as §3
[29] = organism: Mus musculus; experiment: Number of mice recovered from virus infected with Herpes simplex virus type-2 at 5% dosage twice in 6 th day out of 8 mice sampled; assay type: functional; outline: as §3
[30] = organism: Mus musculus; experiment: Number of mice recovered from virus infected with Herpes simplex virus type-2 at 5% dosage twice in 7 th day out of 8 mice sampled; assay type: functional; outline: as §3
[31] = organism: Mus musculus; experiment: Number of mice recovered from virus infected with Herpes simplex virus type-2 at 1.25% dosage twice in 1st day out of 10 mice sampled; assay type: functional; outline: as §3
[32] = system: Mus musculus; experiment: Effect on the survival rate of mouse infected with herpes genitalis (HSV-2) administered intravaginally at 5% twice in a day; assay type: functional
[33] = system: Mus musculus; experiment: Effect on the survival rate of mice iinfected with HSV-1 administered intravaginally at 2.5% dosage twice in a day; assay type: functional; outline: as §1
[34] = system: Mus musculus; experiment: Effect on the survival rate of mice infected with HSV-1 administered intravaginally at 10% dosage twice in a day; assay type: functional; outline: as §1
[35] = system: Mus musculus; experiment: Effect on the survival rate of mice infected with HSV-1 administered intravaginally at 5% dosage twice in a day; assay type: functional; outline: as §1
[36] = system: Mus musculus; experiment: Effect on the survival rate of mice infected with HSV-2 administered intravaginally at 1.25% dosage twice in a day; assay type: functional; outline: as §1
[37] = system: Mus musculus; experiment: Effect on the survival rate of mice infected with HSV-2 administered intravaginally at 10% dosage twice in a day; assay type: functional; outline: as §1
[38] = system: Mus musculus; experiment: Effect on the survival rate of mice infected with HSV-2 administered intravaginally at 2.5% dosage twice in a day; assay type: functional; outline: as §1
[39] = system: Mus musculus; experiment: Effect on the survival rate of mice infected with HSV-2 administered intravaginally at 5% dosage twice in a day; assay type: functional; outline: as §1
[40] = system: Mus musculus; experiment: Effect on the survival rate of mice iinfected with HSV-1 administered intravaginally at 1.25% dosage twice in a day; assay type: functional; outline: as §1

CCc1n[nH]c(CC)c1CCCCCCOc1ccc(OC)cc1 was tested, and the MIC [1] was “inactive”.
With CCc1n[nH]c(CC)c1CCCCCCOc1ccc(Cl)cc1 the MIC [2] was 6 µg/mL (≈ 17.9 µM).
CCn1nc(C)c(CCCCCCOc2ccc(OC)cc2Cl)c1C was tested, and the MIC [2] was 0.7 µg/mL (≈ 1.92 µM), the Average survival [3] was >9 days and the Survival [3] was 30%. For the same compound, the Average survival [4] was >10 days and the Survival [4] was 30%.
In the case of CCc1n[nH]c(CC)c1CCCCCCOc1ccccc1, the MIC [1] is reported as “inactive”.
In the case of Nc1ncnc2c1ncn2[C@@H]1O[C@H](CO)[C@@H](O)[C@@H]1O [VIDARABINE], the Average survival [5] is reported as >9 days, the Survival [5] is reported as 10% and the Average survival [6] is reported as >13 days. The Survival [6] was 60%.
In the case of CCc1n[nH]c(CC)c1CCCCCCOc1ccc(Br)cc1, the MIC [1] is reported as “inactive”.
CCc1nn(-c2ccccn2)c(CC)c1CCCCCCOc1ccc(OC)cc1Cl was tested, and the MIC [2] was 6 µg/mL (≈ 13.6 µM).
For CCc1nn(CCN(C)C)c(CC)c1CCCCCCOc1ccc(OC)cc1Cl, the MIC [2] was 6 µg/mL (≈ 13.8 µM).
In the case of CCc1nn(CC(=O)O)c(CC)c1CCCCCCOc1ccc(OC)cc1Cl, the MIC [1] is reported as “inactive”.
In the case of O=c1[nH]c(=O)n([C@H]2C[C@H](O)[C@@H](CO)O2)cc1I [IDOXURIDINE], the Average survival [5] is reported as >11 days, the Survival [5] is reported as 40% and the Average survival [6] is reported as >9 days. It also gave a Survival [6] of 10%.
CCc1n[nH]c(CC)c1CCCCCCOc1ccc(OC)cc1Cl.CS(=O)(=O)O was tested, and the Average survival [7] was >10 days, the Average survival [8] was >11 days and the “No. of mice receovered” value [9] was 1. The “No. of mice receovered” value [10] was 0, the “No. of mice receovered” value [11] was 0 and the “No. of mice receovered” value [12] was 0. The “No. of mice receovered” value [13] was 0, the “No. of mice receovered” value [14] was 0 and the “No. of mice receovered” value [15] was 0. The “No. of mice receovered” value [16] was 0, the “No. of mice receovered” value [17] was 0 and the “No. of mice receovered” value [18] was 0. The “No. of mice receovered” value [19] was 0, the “No. of mice receovered” value [20] was 1 and the “No. of mice receovered” value [21] was 0. The “No. of mice receovered” value [22] was 0, the “No. of mice receovered” value [23] was 0 and the “No. of mice receovered” value [24] was 0. The “No. of mice receovered” value [25] was 1, the “No. of mice receovered” value [26] was 0 and the “No. of mice receovered” value [27] was 0. For the same compound, the “No. of mice receovered” value [28] was 0, the “No. of mice receovered” value [29] was 0 and the “No. of mice receovered” value [30] was 0. For the same compound, the “No. of mice receovered” value [31] was 0, the Survival [32] was 80% and the Survival [33] was 40%. The Average survival [34] was >13 days, the Survival [34] was 70% and the Average survival [35] was >12 days. For the same compound, the Survival [35] was 60%, the Average survival [36] was >10 days and the Survival [36] was 40%. For the same compound, the Average survival [37] was >13 days, the Survival [37] was 90% and the Average survival [38] was >12 days. For the same compound, the Survival [38] was 70%, the Average survival [39] was >13 days and the Survival [39] was 90%. For the same compound, the Average survival [5] was >11 days, the Survival [5] was 60% and the Average survival [6] was >13 days. It also gave a Survival [40] of 30%.
CCc1n[nH]c(CC)c1CCCCCCOc1ccc(O)cc1Cl was tested, and the MIC [2] was 12 µg/mL (≈ 34.2 µM).
With COc1ccc(OCCCCCCc2c(C)nn(C)c2C)c(Cl)c1 the MIC [2] was 0.7 µg/mL (≈ 1.99 µM).
With COc1ccc(OCCCCCCCc2c(C)nn(C)c2C)c(Cl)c1 the MIC [2] was 0.7 µg/mL (≈ 1.92 µM), the Average survival [3] was >10 days and the Survival [3] was 30%. For the same compound, the Average survival [4] was >7 days and the Survival [4] was 10%.
CCCn1nc(C)c(CCCCCCOc2ccc(OC)cc2Cl)c1C showed an MIC [2] of 1.5 µg/mL (≈ 3.96 µM).
Work on CCc1n[nH]c(CC)c1CCCCCCOc1ccc([S+](C)[O-])cc1Cl (centres undefined) yielded an MIC [2] of 3 µg/mL (≈ 7.56 µM).
With CCc1nn(C(C)=O)c(CC)c1CCCCCCOc1ccc(OC)cc1Cl the MIC [1] was “inactive”.
In the case of CCc1nn(CCO)c(CC)c1CCCCCCOc1ccc(OC)cc1Cl, the MIC [2] is reported as 12 µg/mL (≈ 29.3 µM).
